Assay results from ChEMBL document CHEMBL2406953, “Bioactive constituents of Indigofera spicata” (J Nat Prod, 2013).
Active and inactive are the calls of the source.

Tests used:
Mus musculus [1] = species: Mus musculus; assay: Induction of quinone reductase in mouse Hepa1c1c7 cells; format: cell-based
Outline: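 Phase II enzyme induction was measured in murine Hepa 1c1c7 hepatoma cells by a standard quinone reductase procedure. L-sulforaphane served as the positive control. Values are CD, the concentration that doubles quinone reductase activity, given as mean ± SD of three independent experiments.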

[2] = Cytotoxicity against mouse Hepa-1c1c7 cells; format: functional, cell-based
[3] = Chemopreventive index, ratio of IC50 for mouse Hepa1c1c7 cells to CD for quinone reductase in mouse Hepa1c1c7 cells
[4] = Cytotoxicity against human CCD-112CoN cells by SRB assay; format: cell-based
Outline: (§1)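 Normal colon CCD-112CoN cells tested by SRB assay alongside HT-29; IC50 (50% growth inhibition) as mean ± SD of triplicate; paclitaxel positive control; fold selectivity = IC50 in CCD-112CoN divided by IC50 in HT-29.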

697 [5] = assay: Cytotoxicity against human 697 cells after 72 hrs by MTS assay; format: functional, cell-based; details: Homo sapiens, 697, 72 h
Outline: (§2)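 697 (DSMZ) and Raji (ATCC) cells at 200,000 cells/mL; compounds from 2 mM DMSO stock, diluted in 10% DMSO, eight three-fold dilutions giving final 10 to 0.005 µM plus 0; final DMSO 0.5%; vincristine sulfate 25 nM positive control. Quadruplicate wells, 48 and 72 h, 37°C, 5% CO2; MTS read-out; IC50 = 50% growth inhibition, mean ± SD of three independent experiments.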

697 [6] = assay: Cytotoxicity against human 697 cells after 48 hrs by MTS assay; format: functional, cell-based; details: Homo sapiens, 697, 48 h; outline: as §2
[7] = Selectivity ratio of IC50 for human CCD-112CoN cells to IC50 for human HT29 cells; format: ADME, cell-based, HT-29; details: CCD-112CoN cells versus HT29 cells, read-out: Ratio IC50; outline: as §1
Raji [8] = assay: Cytotoxicity against human Raji cells after 72 hrs by MTS assay; format: functional, cell-based; outline: as §2
Raji [9] = assay: Cytotoxicity against human Raji cells after 48 hrs by MTS assay; format: functional, cell-based; outline: as §2
HT-29 [10] = assay: Cytotoxicity against human HT-29 cells after 72 hrs by SRB assay; format: functional, cell-based; details: HT-29, 72 h
Outline: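 HT-29 colon cancer cells, sulforhodamine B assay, 72 h; paclitaxel positive control; IC50 defined as concentration inhibiting 50% cell growth, mean ± SD from a triplicate.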

697 [11] = assay: Induction of cell death in human 697 cells at 10 uM after 48 to 72 hrs using propidium iodide staining by flow cytometry; format: functional
Outline: (§3)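 697 cells at 200,000 cells/mL treated at final 10, 1.11, 0.123, 0.014, 0 µM (from 2 mM stock, 10% DMSO dilutions, final DMSO 0.5%) for 48 and 72 h; vincristine 25 and 5 nM positive control. Same dilutions run in parallel by MTS and by propidium iodide: cells pelleted, resuspended in PI/PBS, 15 min dark at room temperature, flow cytometry; three independent experiments.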

697 [12] = assay: Cytostatic activity against human 697 cells assessed as reduction in cell viability at 0.014 to 10 uM after 48 to 72 hrs by MTS assay; format: functional, cell-based; outline: as §3
MDA-MB-435 = assay: Antitumor activity against human MDA-MB-435 cells in hollow fiber implanted in immunodeficient NCr nu/nu mouse assessed as reduction in cell growth at 2 mg/kg, ip qd; format: functional; parameters: scale not given: the % may be the effect or the level left; details: route intraperitoneal
HT-29 [13] = assay: Antitumor activity against human HT-29 cells in hollow fiber implanted in immunodeficient NCr nu/nu mouse assessed as reduction in cell growth at 0.5 to 2 mg/kg, ip qd
Mus musculus [14] = assay: Toxicity in immunodeficient NCr nu/nu mouse at 0.5 to 2 mg/kg, ip qd; format: organism-based; parameters: dose 0.5-2 mg/kg, route intraperitoneal; details: in vivo
Mus musculus [15] = assay: Toxicity in immunodeficient NCr nu/nu mouse at 5 to 30 mg/kg, ip qd; format: organism-based; parameters: dose 5-30 mg/kg, route intraperitoneal; details: in vivo
Outline: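 Female NCr nu/nu mice with ip and sc hollow fibers (HT-29, MCF-7, MDA-MB-435 cells) given compound in 30% cyclodextrin ip once daily at 5, 10, 15, 30 mg/kg; bortezomib 1 mg/kg ip daily in 30% cyclodextrin as positive control; lethality monitored after each injection.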

SMILES | CD (Mus musculus [1]) [µM] | IC50 [2] [µM] | Ratio [3] | also measured
COc1cc2c(c3c1C(=O)C[C@@H](c1ccccc1)O3)[C@H]1[C@@H](O2)OC(C)(C)[C@@H]1OC(C)=O (stereo in doubt; 5) | > 10 | – | – | –
C[S@+]([O-])CCCCN=C=S [L-SULFORAPHANE] | 0.5 | 12.1 | 23.9 | –
C=C(C)[C@H]1Cc2c(ccc3c2O[C@@H]2COc4cc(OC)c(OC)cc4[C@@H]2C3=O)O1 [ROTENONE] | 0.8 | 0.7 | 0.9 | IC50 [4]: > 127 µM; IC50 697 [5]: 0.3 µM; IC50 697 [6]: 0.3 µM; selectivity ratio [7]: > 423; IC50 (Raji [8]): 1.1 µM; IC50 (Raji [9]): 4.2 µM
CC1(C)O[C@@H]2Oc3ccc(C(=O)/C=C/c4ccccc4)c(O)c3[C@@H]2[C@H]1O [(+)-TEPHROSONE] | 3.8 | 37.6 | 9.9 | –
COc1cc2c(cc1OC)[C@]1(O)C(=O)c3ccc4c(c3O[C@@H]1CO2)C=CC(C)(C)O4 [TEPHROSIN] | 0.4 | 13.9 | 35.3 | IC50 (HT-29 [10]): > 10 µM; IC50 697 [5]: 9 µM; Activity 697 [11]: 24%; Activity 697 [12]: Active; IC50 697 [6]: 5.4 µM; IC50 (Raji [8]): > 10 µM; IC50 (Raji [9]): > 10 µM
COc1cc2c(c3c1C(=O)C[C@@H](c1ccccc1)O3)[C@H]1[C@@H](O2)OC(C)(C)[C@@H]1OC(C)=O (stereo in doubt; 2) [listing 1 of 2 here] | – | 63.9 | 376.7 | –
COc1cc2c(c(O)c1C(=O)/C=C/c1ccccc1)[C@H]1[C@@H](O2)OC(C)(C)[C@@H]1OC(C)=O [TEPHROPURPURIN] | 0.8 | 18.1 | 23.9 | –
C=C(C)[C@H]1Cc2c(ccc3c2O[C@@H]2COc4cc(OC)c(OC)cc4[C@]2(O)C3=O)O1 [ROTENOLONE] | 0.4 | 0.2 | 0.6 | IC50 [4]: 102 µM; IC50 (HT-29 [10]): 0.1 µM; Activity (MDA-MB-435): 20%; IC50 697 [5]: 0.5 µM; IC50 697 [6]: 0.7 µM; Activity (HT-29 [13]): inactive; selectivity ratio [7]: 1020; IC50 (Raji [8]): 2.4 µM; IC50 (Raji [9]): 5.6 µM; Activity (Mus musculus [14]): Non-toxic; Activity (Mus musculus [15]): Toxic
COc1ccc2c(c1C1=COC(C)(C)C1=O)O[C@H](c1ccccc1)CC2=O [(2S)-2,3-DIHYDROTEPHROGLABRIN] | 6.4 | 23.1 | 3.6 | –
COc1ccc2c(c1/C=C/C(C)(C)OC)O[C@H](c1ccccc1)CC2=O | 8.3 | 49 | 5.9 | –
CC(=O)O[C@H]1C(=O)[C@@]2(C)[C@H]([C@H](OC(=O)c3ccccc3)[C@]3(O)C[C@H](OC(=O)[C@H](O)[C@@H](NC(=O)c4ccccc4)c4ccccc4)C(C)=C1C3(C)C)[C@]1(OC(C)=O)CO[C@@H]1C[C@@H]2O [PACLITAXEL] | – | – | – | IC50 [4]: 23 µM; IC50 (HT-29 [10]): 0.0006 µM; selectivity ratio [7]: 38300
COc1ccc2c(c1/C=C/C(C)(C)O)O[C@H](c1ccccc1)CC2=O | 4.2 | 47.4 | 11.3 | –
COc1cc2c(c3c1C(=O)C[C@@H](c1ccccc1)O3)[C@H]1[C@@H](O2)OC(C)(C)[C@@H]1OC(C)=O (stereo in doubt; 2) [listing 2 of 2 here] | 0.2 | – | – | –
